# According to PubChem BioAssay:
# A number with no mark means an inactive call. Inconclusive results are not listed. The source made the active and inactive calls.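 How the source made its calls, unless noted: active means inhibition over a set limit, the all-compound mean plus 3 SD, in both replicate runs; inconclusive means over that limit in just one replicate run; inactive means at or under that limit in both runs.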
# Key:
# [1] = OD615 S. cerevisiae growth inhibition, permissive medium, pilot counter-assay, permissive growth control for S. cerevisiae lifespan shortening project (AID 705;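 active means growth inhibition above 25% in both replicates, a cutoff set 3 SD above the mean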); settings: OD615, 24 h, at 10 µM, hits give high values
# How it was run: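 Material: engineered DeaD yeast; Compound: one dose 10 µM, DMSO 0.25% final; Detection: absorbance (optical density) at 615 nm; Buffer or medium: permissive raffinose/galactose medium; Timing: 24 h exposure, 30 °C.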
# [2] = Restrictive medium S. cerevisiae growth inhibition, OD615, pilot screen of yeast lifespan reduction project, restrictive growth control (AID 706;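 active means growth inhibition above a set limit, 3 SD over mean compound inhibition, in both replicates, cut at about 43% in these data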;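 further: modified DeaD lifespan yeast strain shifted to restrictive glucose medium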); settings: OD615, 48 h, at 10 µM, hits give high values
# How it was run: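 Buffer or medium: restrictive glucose medium (CSMM-D); test system: modified S. cerevisiae; doses: single dose of 10 µM compound final, 0.25% DMSO; schedule: 48 h compound exposure at 30 °C; detection: absorbance (optical density) measured at 615 nm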
# [3] = viability gain of MRP-1-high H69AR cells under doxorubicin, pilot screen, MRP-1 activator project, CellTiter-Glo, duplicate (AID 807;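 active means viability increase at or above a cutoff of the median across tested compounds plus 3 SD, cut at about 8.5% in these data, passing the limit was not always enough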;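 further: compound pretreatment 18-22 h then 72 h combined with doxorubicin; 0% = doxorubicin alone and 100% = vehicle without doxorubicin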); settings: H69AR viability with doxorubicin, CellTiter-Glo luminescence; at 10 µM; hits give high values
# [4] = growth suppression of beta-catenin knockout HCT116, pilot screen, human colon tumor cells (AID 823;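 active means cell viability at or below a set limit in both duplicate runs, the limit being the all-compound median minus 4 SD, cut at about 23% in these data, passing the limit was not always enough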;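 further: 0% = wells killed by 20 µM Hyamine and 100% = untreated DMSO cell wells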); settings: CellTiter-Glo, 60 h, at 10 µM, hits give low values
# [5] = growth suppression of PTEN-deleted HCT116, pilot screen, cell-based, HCT116 clonal line, CellTiter-Glo (AID 824;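 active means viability at or below 27.92% in each of two runs, the all-compound median minus 4 SD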;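 further: 0% = 20 µM Hyamine control and 100% = vehicle cell control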); settings: 60 h, at 10 µM, hits give low values
# [6] = inhibitors of the yeast RAM network, pilot screen, dse1pr::URA3 reporter, 5-FOA selection (AID 869);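 further: 0% = DMSO wells with no growth and 100% = 10 µM 1-NA-PP1 with full growth; RAM network block rescues cells from 5-FOA so hits raise OD615 growth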; settings: S. cerevisiae dse1pr::URA3 5-FOA growth, OD615, 2 d; at 10 µM; hits give high values; strain carries analog-sensitive mutant Cbk1 kinase
# [7] = RAM signaling pathway blockade in yeast – S. cerevisiae, Pdr1DBD-CYC8 efflux-inhibited sensitized strain, primary screen (AID 1298;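 active means RAM network inhibition above 8.4% in each of two replicates, 3 SD over the compound average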;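 further: 0% = DMSO untreated cells without growth and 100% = 10 µM 1-NA-PP1 full growth; higher means more yeast growth rescued from 5-FOA killing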); settings: S. cerevisiae cbk1-as DSE1-URA3 strain, 5-FOA growth OD615, 2 d; at 50 µM; hits give high values
SMILES,growth inhibition [1] [%],growth inhibition [2] [%],viability increase [3] [%],viability [4],viability [5],inhibition [6] [%],RAM network inhibition [7] [%]
O=C(COC(=O)c1ccc(Br)o1)Nc1nc2ccccc2s1,-11.2,-4.01,-4.65,90.5%,87.8%,0.75,1.88
COc1ccc(N)cc1C#N,-7.31,-5.58,-3.17,98.5%,93.6%,1.06,1.63
Cc1cc2nsnc2c(S(=O)(=O)NCC(=O)O)c1C,-7.75,-1.79,1.73,100%,102%,2.25,0.2
Cc1ccc2cc(-c3noc(C4CCCCC4)n3)c(=O)[nH]c2c1,-10.9,-13,-2.36,112%,104%,3.56,4.76
COC(=O)c1cc(Nc2cc(C)nc3ncnn23)cc(C(=O)OC)c1,7.62,11,-3.2,108%,97.1%,1.31,1.36
COC(=O)c1ccc(NC(=O)Cn2nc(SC)n(N)c2=S)cc1,-11.2,-14.1,-0.99,98%,99.3%,1.85,7.07
C=CCn1c(O)c(C2=c3ccccc3=NC2=O)sc1=Nc1ccc(O)cc1,-4.33,-12,-8.74,2.1% (active),1.53% (active),1.98,2.7
O=C(c1ccncc1)N1CCN(C(=O)c2cccc3ccccc23)CC1,-14.8,-7.07,-2.73,101%,93.9%,2.16,2.45
CCN1CCN(C(c2ccccc2)c2sc3nc(C)nn3c2O)CC1 (configuration not stated),0.24,1.3,-1.49,102%,101%,1.31,5.66
Cc1cc(C)nc(NS(=O)(=O)c2ccc(NC(=O)c3ccco3)cc2)n1,-5.44,-11.7,-1.87,100%,95.9%,0.26,2.44
COc1ccc(OC)c(C2CC(=O)N3CN(c4ccccc4)CSC3=C2C#N)c1 (configuration not stated),0.46,26.8,-4.09,96.2%,94.5%,1.09,0.06
COc1cccc(N2CCN(C3CC(=O)N(c4ccc(Cl)cc4)C3=O)CC2)c1 (configuration not stated),-8.98,-2.62,-0.33,96.2%,91.6%,0.57,5.46
CCc1ccccc1S(=O)(=O)Cc1ccc(C(=O)NC(C)C)o1,-2.43,-2.4,-1.52,107%,97.6%,1.24,3.36
Cc1ccc(CSc2nnc(Cn3c(=O)sc4ccccc43)n2C)cc1,-10.6,5.88,2.44,95.8%,88.2%,2.75,6.03
CCn1nnnc1-c1ccc(OC)c(S(=O)(=O)NCCc2ccccc2)c1,2.78,2.87,0.85,93.5%,97.3%,0.03,1.98
COC(=O)c1cc(NC(=O)c2nccnc2C(=O)O)cc(C(=O)OC)c1,-10.9,3.16,-1.21,90.4%,98%,-0.12,-1.46
CCN(CC(=O)NCc1ccc(F)cc1)C(=O)C1CCN(C(=O)Nc2ccccc2)CC1,-2.92,-6.36,-0.13,96.2%,98.6%,1.25,0.37
CC1(C)CCCC2=C1CC1C(=O)N(O)C(=O)C1C2 (configuration not stated),-8.79,-12.1,-1.21,102%,87.8%,1.96,1.62

SMILES,growth inhibition [1] [%],growth inhibition [2] [%],viability increase [3] [%],viability [4],viability [5],inhibition [6] [%],RAM network inhibition [7] [%]
CCn1c(-c2ccc(N)cc2)nc2ccccc21,-7.32,7.48,-3.43,103%,83.5%,1.18,0.72
CN(CCNC(=O)C1(O)c2ccccc2NC(=O)N1c1ccccc1)Cc1ccccc1 (configuration not stated),-15.6,-17.7,-2.03,95.8%,93.2%,0.43,2.02
c1ccc2c(c1)OCC(c1csc3ncnc(N4CCOCC4)c13)O2 (configuration not stated),-14.1,-9.32,-3.2,94.4%,75.7%,1.26,8.63
CCOC(=O)C1CCCN(C(=O)c2cn(CC(C)C)c(=O)c3cc(OC)c(OC)cc23)C1 (configuration not stated),-8.41,-15.7,-3.43,97%,95%,0.555,0.93
COc1ccccc1N1CCN(C(=O)CN(c2ccccc2OC)S(=O)(=O)c2ccccc2)CC1,-0.685,-7.83,-1.57,87.5%,83.9%,0.845,4.88
CC12CC(NC(=O)N1CCc1ccccc1)c1ccccc1O2 (configuration not stated),-8.73,-25,-3.43,74.9%,73.8%,1.45,5.31
Cc1c(NC(=O)C2CC=CCC2C(=O)O)c(=O)n(-c2ccccc2)n1C (configuration not stated),-5.59,-6.86,-0.87,101%,94.3%,1.54,1.99
OC(CN1c2ccccc2Sc2ccccc21)Cn1nnc2ccccc21 (configuration not stated),-4.44,-9.12,-6.85,72%,66.2%,1.69,10.2
O=C(CCS(=O)CCC(=O)NCc1ccccc1)NCc1ccccc1,-2.28,6.21,-0.32,97.9%,102%,0.92,4.15
O=C(Nc1cccc2ccccc12)N1CCN(c2ccc(F)cc2)CC1,-12.3,-14.3,-1.74,98.6%,98.8%,1.88,3.08
O=C(CCCc1c[nH]c2ccccc12)N1CCN(c2ccc(N3CCOCC3)nn2)CC1,-2.69,-3.36,-1.4,102%,105%,0.485,-0.41
CCOC(=O)CNC(=O)CSc1nc2sc(C)c(C)c2c(=O)n1C,-0.13,34.3,-3.44,98.4%,97.6%,3.61,5.94
CC(=O)c1ccc(Nc2cc(C)nc3nc(C)nn23)cc1,-0.07,-9.04,-3.3,103%,100%,0.72,-1.56
Cc1cc2cc(CCNC(=O)CC(C)(C)C)c(=O)[nH]c2cc1C,-11.3,-21,-0.18,101%,98.7%,2.57,5.74
Cc1cc(C)cc(N(CC(=O)N2CCn3c2nc2ccccc23)S(=O)(=O)c2c(C)noc2C)c1,-5.97,11.2,-4.06,88.9%,90.9%,1.79,10.1
Cc1c(NC(=O)OCCSc2nc(N(C)C)nc(N(C)C)n2)sc(=S)n1C,2.93,3.13,-0.48,83%,76%,2.92,1.79
CCOC(=O)c1c(NC(=O)c2ccco2)sc2c1CCCC2,-15.7,-15.4,1.84,97.8%,101%,4.13,1.41
COc1cccc(N(CC(=O)NCc2cccnc2)S(C)(=O)=O)c1,-11.3,-4.04,-1.47,95.1%,94.6%,0.625,3.01
